ChEMBL document CHEMBL2424614, “A novel p-terphenyl derivative inducing cell-cycle arrest and apoptosis in MDA-MB-435 cells through topoisomerase inhibition” (Eur J Med Chem, 2013)
Activity calls are given as the source filed them. The rule behind the calls is not given here.

Experiments:
[1] = system: MDA-MB-435; assay: Induction of apoptosis in human MDA-MB-435 cells assessed as viable cells at 1 uM after 24 hrs by annexin-V FITC/propidium iodide staining-based flow cytometry (reference value: 98.62 +/- 0.25%); assay type: functional; settings: MDA-MB-435, 24 h, read-out: Activity
Outline: (§1)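 MDA-MB-435 cells treated 24 h, stained with annexin V-FITC/PI per kit instructions, analysed by flow cytometry. Quadrant statistics: lower right taken as apoptotic, upper right as necrotic or post-apoptotic necrotic. Representative of three similar experiments.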

[2] = system: MDA-MB-435; assay: Induction of apoptosis in human MDA-MB-435 cells assessed as dead cells at 0.5 uM after 24 hrs by annexin-V FITC/propidium iodide staining-based flow cytometry (reference value: 0.61 +/- 0.24%); assay type: functional
[3] = system: MDA-MB-435; assay: Induction of apoptosis in human MDA-MB-435 cells assessed as late apoptotic cells at 0.5 uM after 24 hrs by annexin-V FITC/propidium iodide staining-based flow cytometry (reference value: 0.34 +/- 0.08%); assay type: functional; outline: as §1
[4] = system: MDA-MB-435; assay: Induction of apoptosis in human MDA-MB-435 cells assessed as early apoptotic cells at 0.5 uM after 24 hrs by annexin-V FITC/propidium iodide staining-based flow cytometry (reference value: 0.61 +/- 0.24%); assay type: functional; outline: as §1
[5] = system: MDA-MB-435; assay: Induction of apoptosis in human MDA-MB-435 cells assessed as nuclear fragmentation at 0.25 to 1 uM by DAPI staining-based fluorscence microscopy; assay type: functional, cell-based
Outline: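 Treated MDA-MB-435 cells washed in ice-cold PBS, fixed 20 min in 4% paraformaldehyde, stained 30 min at 37 °C with DAPI (50 µg/mL) containing 100 µg/mL RNase A. After PBS washes, examined by fluorescence microscopy (excitation 340 nm, emission 488 nm).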

[6] = system: MDA-MB-435; assay: Cell cycle arrest in human MDA-MB-435 cells assessed as increase in CDC2 expression at 0.25 to 1 uM after 12 to 24 hrs by Western blotting analysis; assay type: functional, cell-based
Outline: (§2)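 Treated MDA-MB-435 cells lysed in ice-cold Tris-HCl pH 7.4 buffer with Triton, phosphatase and protease inhibitors. Lysates clarified, boiled in SDS loading buffer, run on 8-12% SDS-PAGE and blotted. Membranes blocked in 5% skim milk, probed with primary antibodies, then peroxidase secondaries with ECL detection. β-actin as loading control.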

[7] = system: MDA-MB-435; assay: Induction of DNA damage in human MDA-MB-435 cells assessed as phosphorylation of H2AX at Ser139 at 0.5 uM after 12 hrs by Western blotting analysis; assay type: functional, cell-based; outline: as §2
[8] = system: MDA-MB-435; assay: Cell cycle arrest in human MDA-MB-435 cells assessed as accumulation at G2/M phase at 1 uM after 24 hrs by propidium iodide staining-based flow cytometry (reference value: 14.05%); assay type: functional
[9] = system: MDA-MB-435; assay: Cell cycle arrest in human MDA-MB-435 cells assessed as accumulation at G1 phase at 1 uM after 24 hrs by propidium iodide staining-based flow cytometry (reference value: 28.06%); assay type: functional
[10] = system: MDA-MB-435; assay: Cell cycle arrest in human MDA-MB-435 cells assessed as accumulation at sub-G1 phase at 1 uM after 24 hrs by propidium iodide staining-based flow cytometry (reference value: 0.79%); assay type: functional
[11] = system: MDA-MB-435; assay: Cell cycle arrest in human MDA-MB-435 cells assessed as accumulation at S phase at 0.5 uM after 24 hrs by propidium iodide staining-based flow cytometry (reference value: 57.11%); assay type: functional
[12] = system: MDA-MB-435; assay: Cell cycle arrest in human MDA-MB-435 cells assessed as accumulation at G1 phase at 0.5 uM after 24 hrs by propidium iodide staining-based flow cytometry (reference value: 28.06%); assay type: functional
[13] = system: MDA-MB-435; assay: Cell cycle arrest in human MDA-MB-435 cells assessed as accumulation at sub-G1 phase at 0.5 uM after 24 hrs by propidium iodide staining-based flow cytometry (reference value: 0.79%); assay type: functional
[14] = system: MDA-MB-435; assay: Cell cycle arrest in human MDA-MB-435 cells assessed as accumulation at G1 phase at 0.25 uM after 24 hrs by propidium iodide staining-based flow cytometry (reference value: 28.06%); assay type: functional
[15] = system: MDA-MB-435; assay: Cytotoxicity against human MDA-MB-435 cells assessed as growth inhibition after 72 hrs by MTT assay; assay type: functional, cell-based; settings: MDA-MB-435, 72 h
Outline: (§3)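 MTT assay: cells treated in triplicate with a range of concentrations for 72 h at 37 °C, 5% CO2. Medium replaced, MTT (5 mg/mL) added for 4 h, then SDS/isobutanol/HCl solubiliser overnight. Absorbance read at 590 nm. Inhibition calculated against control and blank wells; IC50 is concentration giving 50% growth inhibition; three independent experiments.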

[16] = system: A549; assay: Cytotoxicity against human A549 cells assessed as growth inhibition after 72 hrs by MTT assay; assay type: functional, cell-based; outline: as §3
[17] = species on record: Bos taurus; assay: Induction of calf thymus DNA topoisomerase 1 poisoning activity using pBR322 as substrate assessed as appearance of nicked open circular DNA at 100 uM after 30 mins by Agarose gel electrophoresis
Outline: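 Calf thymus Topo I (1 unit) with 0.5 µg pBR322 in relaxation buffer (10 mM Tris-HCl pH 7.9, 150 mM NaCl, 0.1% BSA, 1 mM spermidine, 5% glycerol), 37 °C for 30 min. Stopped with 10% SDS, digested with proteinase K (50 µg/mL) 20 min, run on ethidium bromide-containing 1% agarose gel, 5 V/cm, 2 h. Nicked open circular and linear DNA positions scored; at least duplicate.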

[18] = system: MDA-MB-435; assay: Induction of apoptosis in human MDA-MB-435 cells at 0.25 to 1 uM after 24 hrs by annexin-V FITC/propidium iodide staining-based flow cytometry in presence of N-acetylcysteine; assay type: functional, cell-based
[19] = system: MDA-MB-435; assay: Cell cycle arrest in human MDA-MB-435 cells at 0.25 to 1 uM after 24 hrs by propidium iodide staining-based flow cytometry in presence of N-acetylcysteine; assay type: functional
[20] = system: MDA-MB-435; assay: Induction of human apoptosis in MDA-MB-435 cells assessed as upregulation of Bak protein expression at 0.25 to 1 uM after 12 hrs by Western blotting analysis; assay type: functional, cell-based; outline: as §2
[21] = system: MDA-MB-435; assay: Induction of apoptosis in human MDA-MB-435 cells assessed as PARP cleavage after 12 to 24 hrs by Western blotting analysis; assay type: functional, cell-based; outline: as §2
[22] = system: MDA-MB-435; assay: Induction of apoptosis in human MDA-MB-435 cells assessed as increase in cleaved-caspase 3 expression after 12 to 24 hrs by Western blotting analysis; assay type: functional, cell-based; outline: as §2
[23] = system: MDA-MB-435; assay: Induction of apoptosis in human MDA-MB-435 cells assessed as decrease in procaspase 3 expression after 12 to 24 hrs by Western blotting analysis; assay type: functional, cell-based; outline: as §2
[24] = system: MDA-MB-435; assay: Induction of apoptosis in human MDA-MB-435 cells assessed as dead cells at 2 uM after 24 hrs by annexin-V FITC/propidium iodide staining-based flow cytometry (reference value: 0.61 +/- 0.24%); assay type: functional
[25] = system: MDA-MB-435; assay: Induction of apoptosis in human MDA-MB-435 cells assessed as early apoptotic cells at 2 uM after 24 hrs by annexin-V FITC/propidium iodide staining-based flow cytometry (reference value: 0.61 +/- 0.24%); assay type: functional; outline: as §1

## Oc1ccc(-c2ccc(-c3ccc(O)c(O)c3)cc2)cc1
[1]
  viability at 1 µM: 76.3%
[2]
  Activity: 1.27%
[3]
  Activity: 7.79%
[4]
  Activity: 8.01%
[5]
  Activity: Active
[6]
  Activity: Active
[7]
  Activity: inactive
[8]
  Activity: 54.51%
[9]
  Activity: 22.42%
[10]
  Activity: 10.5%
[11]
  Activity: 26.38%
[12]
  Activity: 30.68%
[13]
  Activity: 4.53%
[14]
  Activity: 34.91%
[15]
  IC50: < 1000 nM
[16]
  growth inhibition (GI): Active
[17]
  Activity: inactive
[18]
  Activity: Active
[19]
  Activity: Active
[20]
  Activity: Active
[21]
  Activity: Dose-dependent effect
[22]
  Activity: Dose-dependent effect
[23]
  Activity: Dose-dependent effect
[24]
  Activity: 1.7%
[25]
  Activity: 12.87%
